pKi: −log10 of the molar value.
Key:
D(2) dopamine receptor [1] = biological target: T1, D(2) dopamine receptor (Homo sapiens, UniProt P14416); assay: biochemical; type: cell-based, HEK293
D(2) dopamine receptor [2] = biological target: T1, D(2) dopamine receptor; assay: biochemical; type: cell-based, HEK293; remark: listed apart in the source
Rattus norvegicus [3] = assay: Reduction in 3,4-dihydroxyphenylacetic acid level in Sprague-Dawley rat striatum at 100 umol/kg, sc relative to saline treated control; type: functional; parameters: scale not given: the % may be the effect or the level left
Outline: (§1)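 Striatal DOPAC measured post-mortem after a single test-compound dose. Each level is expressed as a percentage of the saline-treated control, with n = 4. Significance was tested by Student's t test (P<0.05).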

Rattus norvegicus [4] = assay: Reduction in spontaneous locomotor activity in Sprague-Dawley rat striatum at 100 umol/kg, sc relative to control; type: functional; parameters: scale not given: the % may be the effect or the level left
Rattus norvegicus [5] = assay: Reduction in amphetamine-induced locomotor activity in Sprague-Dawley rat striatum at 100 umol/kg, sc relative to control; type: functional; parameters: scale not given: the % may be the effect or the level left
Outline: (§2)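 Rats were pretreated with amphetamine (1.5 mg/kg intraperitoneally). Locomotor activity was recorded 15-60 min after test-compound injection, measured at 25 Hz and compared with amphetamine-pretreated controls, with n = 4.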

Rattus norvegicus [6] = assay: Reduction in 3,4-dihydroxyphenylacetic acid level in Sprague-Dawley rat striatum at 33 umol/kg, sc relative to saline treated control; type: functional; parameters: scale not given: the % may be the effect or the level left
Outline: as §1

Rattus norvegicus [7] = assay: Reduction in spontaneous locomotor activity in Sprague-Dawley rat striatum at 33 umol/kg, sc relative to control; type: functional; parameters: scale not given: the % may be the effect or the level left
Rattus norvegicus [8] = assay: Reduction in amphetamine-induced locomotor activity in Sprague-Dawley rat striatum at 33 umol/kg, sc relative to control; type: functional; parameters: scale not given: the % may be the effect or the level left
Outline: as §2

Rattus norvegicus [9] = assay: Reduction in amphetamine-induced locomotor activity in Sprague-Dawley rat striatum at 50 umol/kg, sc relative to control; type: functional; parameters: scale not given: the % may be the effect or the level left
Outline: (§3)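 Rats were pretreated with amphetamine at 1.5 mg/kg intraperitoneally. Locomotor activity was recorded from 15 to 60 min after injection, sampled at 25 Hz, and compared with amphetamine-pretreated controls (n = 4).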

Rattus norvegicus [10] = assay: Reduction in 3,4-dihydroxyphenylacetic acid level in Sprague-Dawley rat striatum at 6.59 umol/kg, sc relative to saline treated control; type: functional; parameters: scale not given: the % may be the effect or the level left
Outline: as §1

Rattus norvegicus [11] = assay: Reduction in spontaneous locomotor activity in Sprague-Dawley rat striatum at 6.59 umol/kg, sc relative to control; type: functional; parameters: scale not given: the % may be the effect or the level left
Rattus norvegicus [12] = assay: Reduction in 3,4-dihydroxyphenylacetic acid level in Sprague-Dawley rat striatum at 7.68 umol/kg, sc relative to saline treated control; type: functional; parameters: scale not given: the % may be the effect or the level left
Outline: (§4)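 Striatal DOPAC was measured by post-mortem biochemistry in rat striatum and expressed relative to saline-injected controls (n = 4). Significance was tested by Student's t test at P<0.05.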

Rattus norvegicus [13] = assay: Reduction in spontaneous locomotor activity in Sprague-Dawley rat striatum at 7.68 umol/kg, sc relative to control; type: functional; parameters: scale not given: the % may be the effect or the level left
Outline: (§5)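 Locomotor activity was recorded in partly habituated rats from 15 to 60 min after injection, sampled at 25 Hz. It was expressed as a percentage of saline control.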

Rattus norvegicus [14] = assay: Reduction in amphetamine-induced locomotor activity in Sprague-Dawley rat striatum at 7.68 umol/kg, sc relative to control; type: functional; parameters: scale not given: the % may be the effect or the level left
Outline: as §3

Rattus norvegicus [15] = assay: Reduction in 3,4-dihydroxyphenylacetic acid level in Sprague-Dawley rat striatum at 1 umol/kg, sc relative to saline treated control; type: functional; parameters: scale not given: the % may be the effect or the level left
Outline: as §4

Rattus norvegicus [16] = assay: Reduction in spontaneous locomotor activity in Sprague-Dawley rat striatum at 1 umol/kg, sc relative to control; type: functional; parameters: scale not given: the % may be the effect or the level left
Outline: as §5

Rattus norvegicus [17] = assay: Reduction in amphetamine-induced locomotor activity in Sprague-Dawley rat striatum at 1 umol/kg, sc relative to control; type: functional; parameters: scale not given: the % may be the effect or the level left
Outline: as §3

Rattus norvegicus [18] = assay: Reduction in 3,4-dihydroxyphenylacetic acid level in Sprague-Dawley rat striatum at 10.5 umol/kg, sc relative to saline treated control; type: functional; parameters: scale not given: the % may be the effect or the level left
Outline: as §4

Rattus norvegicus [19] = assay: Reduction in spontaneous locomotor activity in Sprague-Dawley rat striatum at 10.5 umol/kg, sc relative to control; type: functional; parameters: scale not given: the % may be the effect or the level left
Outline: as §5

Rattus norvegicus [20] = assay: Reduction in amphetamine-induced locomotor activity in Sprague-Dawley rat striatum at 10.5 umol/kg, sc relative to control; type: functional; parameters: scale not given: the % may be the effect or the level left
Outline: as §3

Rattus norvegicus [21] = assay: Reduction in 3,4-dihydroxyphenylacetic acid level in Sprague-Dawley rat striatum at 117 umol/kg, sc relative to saline treated control; type: functional; parameters: scale not given: the % may be the effect or the level left
Outline: as §1

Rattus norvegicus [22] = assay: Reduction in spontaneous locomotor activity in Sprague-Dawley rat striatum at 117 umol/kg, sc relative to control; type: functional; parameters: scale not given: the % may be the effect or the level left

T1 sequence (P14416 whole entry): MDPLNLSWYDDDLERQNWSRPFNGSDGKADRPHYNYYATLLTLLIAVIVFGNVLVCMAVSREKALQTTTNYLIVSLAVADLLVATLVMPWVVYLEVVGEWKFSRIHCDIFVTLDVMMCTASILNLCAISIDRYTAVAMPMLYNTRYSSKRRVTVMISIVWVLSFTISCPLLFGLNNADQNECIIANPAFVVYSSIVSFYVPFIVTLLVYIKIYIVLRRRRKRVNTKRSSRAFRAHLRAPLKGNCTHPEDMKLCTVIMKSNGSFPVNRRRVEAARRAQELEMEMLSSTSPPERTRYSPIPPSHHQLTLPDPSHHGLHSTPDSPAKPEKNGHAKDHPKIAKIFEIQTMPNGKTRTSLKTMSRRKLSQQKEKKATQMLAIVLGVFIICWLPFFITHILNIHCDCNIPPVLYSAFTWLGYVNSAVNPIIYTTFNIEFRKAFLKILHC

`CCCN1CCC[C@@H](c2cccc(S(C)(=O)=O)c2)C1` showed a pKi (D(2) dopamine receptor [1]) of 5.41, a pKi (D(2) dopamine receptor [2]) of 6.12 and an Activity (Rattus norvegicus [3]) of 260%. For the same compound, the Activity (Rattus norvegicus [4]) was 215% and the Activity (Rattus norvegicus [5]) was 37%.
`CCCN1CCN(c2cccc(O)c2)CC1` gave a pKi (D(2) dopamine receptor [1]) of 6.14, a pKi (D(2) dopamine receptor [2]) of 7.16 and an Activity (Rattus norvegicus [6]) of 261%. The Activity (Rattus norvegicus [7]) was 31% and the Activity (Rattus norvegicus [8]) was 16%.
In the case of `Oc1cccc(C2CCN(Cc3ccccc3)CC2)c1`, the pKi (D(2) dopamine receptor [1]) was 6.55, the pKi (D(2) dopamine receptor [2]) was 7.46 and the Activity (Rattus norvegicus [6]) was 317%. The Activity (Rattus norvegicus [7]) was 85% and the Activity (Rattus norvegicus [8]) was 12%.
`CCCN1CCC(c2cccc(O)c2)CC1` was tested, and the pKi (D(2) dopamine receptor [1]) was 5.59 and the pKi (D(2) dopamine receptor [2]) was 6.46.
Compound `CS(=O)(=O)c1cccc(C2CCN(Cc3ccccc3)CC2)c1` has a pKi (D(2) dopamine receptor [1]) of 6.08, a pKi (D(2) dopamine receptor [2]) of 6.41 and an Activity (Rattus norvegicus [6]) of 310%. It also gave an Activity (Rattus norvegicus [7]) of 44% and an Activity (Rattus norvegicus [9]) of 6%.
For `CCCN1CCN(c2cccc(S(C)(=O)=O)c2)CC1`, the pKi (D(2) dopamine receptor [1]) was 5.92, the pKi (D(2) dopamine receptor [2]) was 6.18 and the Activity (Rattus norvegicus [6]) was 310%. It also gave an Activity (Rattus norvegicus [7]) of 27% and an Activity (Rattus norvegicus [8]) of 6%.
For `CS(=O)(=O)c1cccc(N2CCN(Cc3ccccc3)CC2)c1`, the pKi (D(2) dopamine receptor [1]) was 5.72, the pKi (D(2) dopamine receptor [2]) was 6.37 and the Activity (Rattus norvegicus [3]) was 248%. For the same compound, the Activity (Rattus norvegicus [4]) was 17% and the Activity (Rattus norvegicus [5]) was 15%.
`Oc1cccc(N2CCN(Cc3ccccc3)CC2)c1` gave an Activity (Rattus norvegicus [3]) of 108%, an Activity (Rattus norvegicus [4]) of 8% and an Activity (Rattus norvegicus [5]) of 10%.
In the case of `CN1CCc2cccc3c2[C@H]1Cc1ccc(O)c(O)c1-3` [APOMORPHINE], the Activity (Rattus norvegicus [10]) was 77% and the Activity (Rattus norvegicus [11]) was 7118%.
Work on `O=C1CCc2ccc(OCCCCN3CCN(c4cccc(Cl)c4Cl)CC3)cc2N1` [ARIPIPRAZOLE] yielded an Activity (Rattus norvegicus [12]) of 150%, an Activity (Rattus norvegicus [13]) of 2% and an Activity (Rattus norvegicus [14]) of 9%.
`O=c1[nH]c2cccc(N3CCN(Cc4cccc(-c5ccccc5)c4)CC3)c2o1` [BIFEPRUNOX] was tested, and the Activity (Rattus norvegicus [12]) was 152%, the Activity (Rattus norvegicus [13]) was 7% and the Activity (Rattus norvegicus [14]) was 5%.
`O=C(CCCN1CCC(O)(c2ccc(Cl)cc2)CC1)c1ccc(F)cc1` [HALOPERIDOL] gave an Activity (Rattus norvegicus [15]) of 425%, an Activity (Rattus norvegicus [16]) of 7% and an Activity (Rattus norvegicus [17]) of 1%.
Work on `Cc1cc2c(s1)Nc1ccccc1N=C2N1CCN(C)CC1` [OLANZAPINE] yielded an Activity (Rattus norvegicus [18]) of 362%, an Activity (Rattus norvegicus [19]) of 17% and an Activity (Rattus norvegicus [20]) of 6%.
In the case of `CCCN1CCC[C@@H](c2cccc(O)c2)C1` [PRECLAMOL], the Activity (Rattus norvegicus [21]) was 175% and the Activity (Rattus norvegicus [22]) was 37%.
`CCCN1CCC(c2cccc(S(C)(=O)=O)c2)CC1` [PRIDOPIDINE] was tested, and the pKi (D(2) dopamine receptor [1]) was 4.76, the pKi (D(2) dopamine receptor [2]) was 5.12 and the Activity (Rattus norvegicus [3]) was 265%. For the same compound, the Activity (Rattus norvegicus [4]) was 262%.

From ChEMBL document CHEMBL1157594, “Synthesis and evaluation of a set of 4-phenylpiperidines and 4-phenylpiperazines as D2 receptor ligands and the discovery of the dopaminergic stabilizer 4-[3-(methylsulfonyl)phenyl]-1-propylpiperidine (huntexil, pridopidine, ACR16)” (J Med Chem, 2010)
